Source: ChEMBL document CHEMBL1141591, “Lipophilic modifications to dinucleoside polyphosphates and nucleotides that confer antagonist properties at the platelet P2Y12 receptor” (J Med Chem, 2008)
Active and inactive are the calls of the source. The rule behind the calls is not given here.

What was measured:
P2Y purinoceptor 2 [1] = target: T1, P2Y purinoceptor 2 (Homo sapiens, UniProt P41231); assay: Agonist activity at P2Y2 receptor expressed in human 1321 cells by calcium mobilization assay; assay type: functional, cell-based
T1 sequence (P41231 whole entry): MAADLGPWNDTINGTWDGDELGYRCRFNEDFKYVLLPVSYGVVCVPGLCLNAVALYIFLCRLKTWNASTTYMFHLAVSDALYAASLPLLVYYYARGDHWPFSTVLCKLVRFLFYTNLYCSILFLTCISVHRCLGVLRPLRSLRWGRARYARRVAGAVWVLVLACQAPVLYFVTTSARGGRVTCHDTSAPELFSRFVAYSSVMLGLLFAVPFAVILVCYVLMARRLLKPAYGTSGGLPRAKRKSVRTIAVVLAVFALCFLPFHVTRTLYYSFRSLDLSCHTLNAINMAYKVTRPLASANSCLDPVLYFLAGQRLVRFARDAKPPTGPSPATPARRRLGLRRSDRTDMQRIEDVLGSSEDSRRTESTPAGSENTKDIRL

P2Y purinoceptor 1 [2] = target: T2, P2Y purinoceptor 1 (Homo sapiens, UniProt P47900); assay: Agonist at human recombinant P2Y1 receptor expressed in human 1321 cells by calcium mobilization assay; assay type: functional, cell-based
T2 sequence (P47900 whole entry): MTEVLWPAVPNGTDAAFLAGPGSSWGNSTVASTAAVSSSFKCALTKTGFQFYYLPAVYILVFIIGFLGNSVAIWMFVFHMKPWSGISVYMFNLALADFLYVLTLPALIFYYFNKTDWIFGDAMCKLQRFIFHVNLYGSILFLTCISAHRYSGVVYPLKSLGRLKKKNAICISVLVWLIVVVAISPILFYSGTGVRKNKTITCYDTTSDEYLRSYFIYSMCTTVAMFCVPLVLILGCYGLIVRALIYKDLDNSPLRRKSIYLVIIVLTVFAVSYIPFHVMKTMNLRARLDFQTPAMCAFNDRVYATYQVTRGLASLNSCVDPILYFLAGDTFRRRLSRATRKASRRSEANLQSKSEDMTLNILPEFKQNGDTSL
Procedure, shortened: (§1)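 1321N1 human astrocytoma cells expressing the recombinant receptor were loaded with Fluo-3 AM (2.5 µM final) for 60 min at 25 °C. Assay buffer: KCl 10, NaCl 118, CaCl2 2.5, MgCl2 1, HEPES 20, glucose 10 mM, pH 7.4. Cells were washed and then stimulated with compound. Intracellular calcium was read as the change in fluorescence (FLIPR). Values are EC50 in µM. SR means 5–20% of maximal response at the top concentration, usually 100 µM. NR means no response.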

P2Y purinoceptor 6 [3] = target: T3, P2Y purinoceptor 6 (Homo sapiens, UniProt Q15077); assay: Agonist activity at P2Y6 receptor expressed in human 1321 cells at 100 uM by calcium mobilization assay; assay type: functional, cell-based; procedure, shortened: as §1
T3 sequence (Q15077 whole entry): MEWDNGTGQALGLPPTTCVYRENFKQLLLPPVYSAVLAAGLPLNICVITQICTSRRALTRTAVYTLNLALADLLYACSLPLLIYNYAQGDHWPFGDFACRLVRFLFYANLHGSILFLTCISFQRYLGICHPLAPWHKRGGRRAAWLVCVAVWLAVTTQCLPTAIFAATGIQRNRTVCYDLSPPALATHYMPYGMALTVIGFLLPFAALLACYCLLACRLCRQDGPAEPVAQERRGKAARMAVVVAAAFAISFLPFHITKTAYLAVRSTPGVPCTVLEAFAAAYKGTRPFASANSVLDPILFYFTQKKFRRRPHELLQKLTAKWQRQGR

P2Y purinoceptor 1 [4] = target: T2, P2Y purinoceptor 1; assay: Agonist activity at human recombinant P2Y1 receptor expressed in human 1321 cells at 100 uM by calcium mobilization assay; assay type: functional, cell-based; procedure, shortened: as §1
[5] = target: P2Y purinoceptor 12 (Homo sapiens) (UniProt Q9H244); assay: Antagonist activity at P2Y12 receptor assessed as inhibition of ADP-induced human platelet aggregation by washed platelet assay at 100 uM; assay type: functional
Chain of P2Y purinoceptor 12 (Homo sapiens) (Q9H244 whole entry): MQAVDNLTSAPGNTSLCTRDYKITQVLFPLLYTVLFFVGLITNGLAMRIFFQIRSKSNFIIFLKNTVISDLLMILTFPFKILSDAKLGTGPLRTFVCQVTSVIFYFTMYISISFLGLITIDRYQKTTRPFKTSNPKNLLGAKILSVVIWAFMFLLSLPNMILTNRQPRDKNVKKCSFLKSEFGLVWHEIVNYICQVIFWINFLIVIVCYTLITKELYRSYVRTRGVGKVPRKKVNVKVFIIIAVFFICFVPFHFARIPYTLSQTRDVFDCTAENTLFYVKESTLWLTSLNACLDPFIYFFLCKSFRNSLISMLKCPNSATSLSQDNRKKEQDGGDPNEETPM
Procedure, shortened: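 Blood from healthy volunteers was anticoagulated with ACD and spun at 180g for 15 min to give PRP. Platelets were washed three times in HEPES-buffered saline, pH 7.4, with 0.2% BSA and 5 µM PGI2, then resuspended with 0.25 U/mL apyrase. The suspension held 1 mg/mL fibrinogen at 37 °C, stirred at 1000 rpm. Compound (usually 1 nM–100 µM) was added for 2 min, then ADP at EC90 (usually 1–10 µM). Optical aggregation was recorded for 8 min. IC50 came from a four-parameter logistic fit.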

P2Y purinoceptor 6 [6] = target: T3, P2Y purinoceptor 6; assay: Agonist activity at P2Y6 receptor expressed in human 1321 cells by calcium mobilization assay; assay type: functional, cell-based; procedure, shortened: as §1
P2Y purinoceptor 2 [7] = target: T1, P2Y purinoceptor 2; assay: Agonist activity at P2Y2 receptor expressed in human 1321 cells at 100 uM by calcium mobilization assay; assay type: functional, cell-based; procedure, shortened: as §1
[8] = target: P2Y purinoceptor 4 (Homo sapiens) (UniProt P51582); assay: Agonist activity at P2Y4 receptor expressed in human 1321 cells at 100 uM by calcium mobilization assay; assay type: functional, cell-based
Chain of P2Y purinoceptor 4 (Homo sapiens) (P51582 whole entry): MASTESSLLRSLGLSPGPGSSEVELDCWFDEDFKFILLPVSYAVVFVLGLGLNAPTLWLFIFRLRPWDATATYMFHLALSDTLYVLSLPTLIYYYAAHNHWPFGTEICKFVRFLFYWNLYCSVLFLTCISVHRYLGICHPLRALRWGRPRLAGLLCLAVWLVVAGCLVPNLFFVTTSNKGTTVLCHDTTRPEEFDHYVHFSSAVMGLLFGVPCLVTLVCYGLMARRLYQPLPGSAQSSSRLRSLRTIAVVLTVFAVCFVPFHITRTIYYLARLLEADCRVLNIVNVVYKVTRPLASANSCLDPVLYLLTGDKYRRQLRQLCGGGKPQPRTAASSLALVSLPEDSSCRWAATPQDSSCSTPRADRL

[9] = target: P2Y purinoceptor 12 (Homo sapiens) (UniProt Q9H244); assay: Reversal of antagonist activity at P2Y12 receptor in human washed platelets pretreated at 50 uM for 3 mins before addition of 2-Me-S-ADP and fibrinogen; assay type: functional
Procedure, shortened: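 Washed human platelets were incubated with 50 µM antagonist for 3 min at 37 °C without fibrinogen. One set was then stimulated directly with 2-MeS-ADP plus fibrinogen. The other set was centrifuged once, resuspended in drug-free medium, and then stimulated. Optical aggregation was monitored for 6–8 min.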

[10] = target: P2Y purinoceptor 12 (Homo sapiens) (UniProt Q9H244); assay: Antagonist activity at P2Y12 receptor assessed as inhibition of 2-MeS-ADP-induced human platelet aggregation; assay type: functional
Procedure, shortened: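 Washed human platelets (ACD-anticoagulated blood, PGI2/apyrase washes) with 1 mg/mL fibrinogen at 37 °C, stirred. Concentration–response curves to 2-MeS-ADP were run alone and with antagonist at 1, 3, 10, 30 or 100 µM. Aggregation was read optically. Schild (Arunlakshana-Schild) analysis gave KB and slope.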

Compound | EC50 (P2Y purinoceptor 2 [1]) [nM] | EC50 (P2Y purinoceptor 1 [2]) [nM] | Activity (P2Y purinoceptor 6 [3]) | Activity (P2Y purinoceptor 1 [4]) | inhibition [5] [%] | EC50 (P2Y purinoceptor 6 [6]) [nM] | Activity (P2Y purinoceptor 2 [7]) | Activity [8] | Activity [5] | Activity [9] | Kb [10] [nM]
Nc1ncnc2c1ncn2[C@@H]1O[C@H](COP(=O)(O)OP(=O)(O)O)[C@H]2O[C@@H](Cc3ccccc3)O[C@H]21 | 13900 | 4390 | inactive | – | – | – | – | – | – | – | –
Nc1ccn([C@@H]2O[C@H](COP(=O)(O)OP(=O)(O)OP(=O)(O)OP(=O)(O)OC[C@@H]3O[C@H](n4ccc(=O)[nH]c4=O)[C@@H](O)[C@H]3O)[C@H]3OC(Cc4ccccc4)O[C@H]32)c(=O)n1 (some centres undefined) | 545 | – | inactive | inactive | 46 | – | – | – | – | – | –
CNc1ccccc1C(=O)O[C@H]1[C@@H](O)[C@H](COP(=O)(O)OP(=O)(O)OP(=O)(O)OP(=O)(O)OC[C@H]2O[C@@H](n3ccc(=O)[nH]c3=O)[C@H](O)[C@@H]2O)O[C@@H]1n1ccc(=O)[nH]c1=O | 130 | – | > 5% | inactive | 46 | – | – | – | – | – | –
CCCC1O[C@@H]2[C@H](O1)[C@@H](COP(=O)(O)OP(=O)(O)OP(=O)(O)OP(=O)(O)OC[C@@H]1O[C@H](n3ccc(=O)[nH]c3=O)[C@@H](O)[C@H]1O)O[C@H]2n1ccc(=O)[nH]c1=O (some centres undefined) | 98 | – | – | inactive | 44 | 30000 | – | – | – | – | –
Nc1ncnc2c1ncn2[C@@H]1O[C@H](COP(=O)(O)O)[C@H]2O[C@@H](c3ccccc3)O[C@H]21 | – | – | inactive | inactive | 75 | – | inactive | inactive | – | – | –
O=c1ccn([C@@H]2O[C@H](COP(=O)(O)OP(=O)(O)OP(=O)(O)OC[C@@H]3O[C@H](n4ccc(=O)[nH]c4=O)[C@@H](O)[C@H]3O)[C@@H](O)[C@H]2O)c(=O)[nH]1 | 13500 | – | – | inactive | – | 400 | – | – | inactive | – | –
Nc1ncnc2c1ncn2[C@@H]1O[C@H](COP(=O)(O)O)[C@H]2OC(C#Cc3ccccc3)O[C@H]21 (some centres undefined) | – | – | inactive | inactive | – | – | inactive | inactive | – | – | –
Nc1ncnc2c1ncn2[C@@H]1O[C@H](COP(=O)(O)OP(=O)(O)OP(=O)(O)OP(=O)(O)OC[C@@H]2O[C@H](n3cnc4c(N)ncnc43)[C@@H](O)[C@H]2O)[C@@H](O)[C@H]1O | 72 | 426 | inactive | – | 63 | – | – | – | – | – | –
CCNC(=O)Nc1ncnc2c1ncn2[C@@H]1O[C@H](COP(=O)(O)O)[C@H]2OC(Cc3ccccc3)O[C@H]21 (some centres undefined) | – | – | inactive | inactive | – | – | inactive | inactive | – | – | –
CCCCCCNC(=O)Nc1ncnc2c1ncn2[C@@H]1O[C@H](COP(=O)(O)O)C2OC(/C=C/c3ccccc3)OC21 (single isomer, unassigned) | – | – | inactive | inactive | – | – | inactive | inactive | – | – | –
O=c1ccn([C@@H]2O[C@H](COP(=O)(O)OP(=O)(O)OP(=O)(O)OP(=O)(O)OC[C@@H]3O[C@H](n4ccc(=O)[nH]c4=O)[C@@H](O)[C@H]3O)[C@@H](O)[C@H]2O)c(=O)[nH]1 | – | – | – | inactive | – | 18600 | – | – | inactive | – | –
Nc1ccn([C@@H]2O[C@H](COP(=O)(O)OP(=O)(O)OP(=O)(O)OP(=O)(O)OC[C@@H]3O[C@H](n4ccc(=O)[nH]c4=O)[C@@H](O)[C@H]3O)[C@@H](O)[C@H]2O)c(=O)n1 | 44 | – | > 5% | > 5% | – | – | – | – | inactive | – | –
Nc1ncnc2c1ncn2[C@@H]1O[C@H](COP(=O)(O)O)[C@H]2OC(/C=C/c3ccccc3)O[C@H]21 (some centres undefined) | – | – | inactive | inactive | – | – | inactive | inactive | – | – | –
CCNC(=O)Nc1ncnc2c1ncn2[C@@H]1O[C@H](COP(=O)(O)O)[C@H]2OC(c3ccccc3)O[C@H]21 (some centres undefined) | – | – | inactive | inactive | – | – | inactive | inactive | – | – | –
O=C(Nc1ncnc2c1ncn2[C@@H]1O[C@H](COP(=O)(O)O)C2OC(Cc3ccccc3)OC21)NC1CCCC1 (single isomer, unassigned) | – | – | inactive | inactive | – | – | inactive | inactive | – | – | –
O=c1ccn([C@@H]2O[C@H](COP(=O)(O)OP(=O)(O)OP(=O)(O)OC[C@@H]3O[C@H](n4ccc(=O)[nH]c4=O)[C@@H](O)[C@H]3O)[C@H]3OC(Cc4ccccc4)O[C@H]32)c(=O)[nH]1 (some centres undefined) | – | – | – | inactive | – | 154 | inactive | – | – | – | –
O=C(Nc1ccc(F)cc1)Nc1ccn([C@@H]2O[C@H](COP(=O)(O)OP(=O)(O)OP(=O)(O)OP(=O)(O)OC[C@@H]3O[C@H](n4ccc(=O)[nH]c4=O)[C@@H](O)[C@H]3O)[C@@H](O)[C@H]2O)c(=O)n1 | 2420 | – | – | > 5% | – | – | – | – | inactive | – | –
O=C(Nc1ccccc1)Nc1ncnc2c1ncn2[C@@H]1O[C@H](COP(=O)(O)OP(=O)(O)O)[C@@H](O)[C@H]1O | 9400 | 2630 | – | – | – | 9750 | – | – | – | – | –
O=C(Nc1ccccc1)Nc1ncnc2c1ncn2[C@@H]1O[C@H](COP(=O)(O)O)C2OC(C#Cc3ccccc3)OC21 (single isomer, unassigned) | – | – | inactive | inactive | – | – | inactive | inactive | – | – | –
CCCCCCNC(=O)Nc1ncnc2c1ncn2[C@@H]1O[C@H](COP(=O)(O)O)[C@H]2OC(Cc3ccccc3)O[C@H]21 (some centres undefined) | – | – | inactive | inactive | – | – | inactive | inactive | – | – | –
O=C(Nc1ccccc1)Nc1ncnc2c1ncn2[C@@H]1O[C@H](COP(=O)(O)O)[C@H]2OC(Cc3ccccc3)O[C@H]21 (some centres undefined) | – | – | inactive | inactive | – | – | inactive | inactive | – | – | –
Nc1ncnc2c1ncn2[C@@H]1O[C@H](COP(=O)(O)O)[C@H]2O[C@@H](Cc3ccccc3)O[C@H]21 | – | – | inactive | inactive | 47 | – | inactive | inactive | – | – | –
O=c1ccn([C@@H]2O[C@H](COP(=O)(O)OP(=O)(O)OP(=O)(O)OP(=O)(O)OC[C@@H]3O[C@H](n4ccc(=O)[nH]c4=O)[C@H]4OC(Cc5ccccc5)O[C@H]43)[C@H]3OC(Cc4ccccc4)O[C@H]32)c(=O)[nH]1 (some centres undefined) | 14600 | – | > 5% | inactive | – | – | – | – | – | Active | 249
O=C(Nc1ccccc1)Nc1ncnc2c1ncn2[C@@H]1O[C@H](COP(=O)(O)O)[C@@H](O)[C@H]1O | – | – | inactive | inactive | – | – | inactive | inactive | – | – | –
CCNC(=O)Nc1ncnc2c1ncn2[C@@H]1O[C@H](COP(=O)(O)O)C2OC(/C=C/c3ccccc3)OC21 (single isomer, unassigned) | – | – | inactive | inactive | – | – | inactive | inactive | – | – | –
O=C(Nc1ccccc1)Nc1ncnc2c1ncn2[C@@H]1O[C@H](COP(=O)(O)O)C2OC(/C=C/c3ccccc3)OC21 (single isomer, unassigned) | – | – | inactive | inactive | – | – | inactive | inactive | – | – | –
CCCCCCNC(=O)Nc1ncnc2c1ncn2[C@@H]1O[C@H](COP(=O)(O)O)C2OC(C#Cc3ccccc3)OC21 (single isomer, unassigned) | – | – | inactive | inactive | – | – | inactive | inactive | – | – | –
CCNC(=O)Nc1ncnc2c1ncn2[C@@H]1O[C@H](COP(=O)(O)O)C2O[C@H](/C=C/c3ccccc3)OC21 (single isomer, unassigned) | – | – | inactive | inactive | – | – | inactive | inactive | – | – | –
CCCC1O[C@@H]2[C@@H](O1)[C@@H](COP(=O)(O)OP(=O)(O)OP(=O)(O)OP(=O)(O)OC[C@@H]1O[C@H](n3ccc(=O)[nH]c3=O)[C@H]3OC(CCC)O[C@H]31)O[C@H]2n1ccc(=O)[nH]c1=O (some centres undefined) | – | – | > 5% | inactive | 60 | – | > 5% | – | – | – | –
